Shown are actives, neighbours in structure and some others; about 3.5% of the full set was active somewhere.
MrgX1 allo act: human MrgX1 positive allosteric modulation, primary screen; Q96LB2; MrgX1-HEK293, Fluo-4 calcium flux, FDSS; stronger effect = higher value; B-score at 10 µM; actives 0.63% (n = 310,000); AID 588675;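 active means plate-corrected calcium response at least 3 library SD above typical, normal starting fluorescence, not activating the receptor alone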;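 further: compound read alongside a low EC10 to EC30 dose of BAM8-22 agonist; peak minus trough fluorescence over baseline measured at the second addition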
Target sequence (Q96LB2 whole entry, looked up): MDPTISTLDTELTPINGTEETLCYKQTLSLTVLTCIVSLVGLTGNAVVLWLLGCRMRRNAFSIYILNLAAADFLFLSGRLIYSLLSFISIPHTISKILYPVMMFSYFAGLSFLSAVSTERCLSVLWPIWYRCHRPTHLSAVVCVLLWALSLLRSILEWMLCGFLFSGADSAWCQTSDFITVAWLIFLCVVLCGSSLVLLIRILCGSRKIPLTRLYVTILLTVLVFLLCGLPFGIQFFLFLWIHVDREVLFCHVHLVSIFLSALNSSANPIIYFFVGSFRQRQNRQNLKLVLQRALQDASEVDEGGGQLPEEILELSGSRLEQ
MrgX1 ag: human MrgX1 receptor agonism, primary screen. B-score at 10 µM. MrgX1-HEK293 cells, Fluo-4 calcium fluorescence, agonist mode; stronger effect = higher value. actives 0.44% (n = 310,000). Q96LB2;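 active means calcium response B-score plate-corrected fluorescence ratio at least 3 library SD, with starting fluorescence B-score inside 5 SD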
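System – MrgX1-expressing HEK293 cells · Incubation – cells plated overnight, dye loaded 0.5 h 37 °C, 0.5 h room temperature · Technique – kinetic Fluo-4 NW fluorescence of intracellular calcium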
RGS4 inh: inhibitors of human RGS4; HEK293 M3R/RGS4 inducible, Fluo-4 calcium flux; stronger effect = higher value; triggered by carbachol at its EC20; P49798; B-score at 10 µM; actives 0.45% (n = 310,000);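 active means B-score, a plate-corrected calcium signal, over three deviations above library mean, with baseline fluorescence within five deviations of library mean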;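 further: RGS4 expression induced by doxycycline in cells with stable M3 receptor; B-score is computed from the integrated fluorescence ratio over baseline after carbachol; higher B-score means a larger calcium signal and so more RGS4 inhibition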
Target sequence (P49798 whole entry, looked up): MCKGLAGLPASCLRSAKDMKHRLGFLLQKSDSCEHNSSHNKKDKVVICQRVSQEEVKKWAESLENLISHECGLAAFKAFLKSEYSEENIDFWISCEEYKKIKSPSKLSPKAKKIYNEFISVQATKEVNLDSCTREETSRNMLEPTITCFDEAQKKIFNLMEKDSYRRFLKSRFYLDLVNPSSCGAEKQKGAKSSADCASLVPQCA
MrgX1 antag: blocks BAM8-22 activation of human MrgX1 receptor | Q96LB2 | MRGX1-HEK293 calcium flux, Fluo-4, BAM8-22 antagonism; stronger effect = lower value | B-score at 10 µM | actives 1.3% (n = 310,000);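 active means calcium-response B-score plate-corrected more than 3 library SD below zero, starting fluorescence within 5 deviations, no agonist response on first addition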;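 further: peak minus trough fluorescence over baseline after final BAM8-22 challenge near maximal dose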
RGS4 act: potentiators or activators of RGS4. HEK293 M3R/inducible RGS4, carbachol calcium flux Fluo4; stronger effect = lower value. B-score at 10 µM. actives 0.92% (n = 310,000). AID 463111;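 active means B-score of the integrated calcium signal more than 4 SD below the library mean, with starting fluorescence not abnormally high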;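 further: negative B-score means reduced calcium response which marks RGS4 activation or potentiation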
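System: HEK293 FlpIn-TREx cells, stable M3R, doxycycline-inducible RGS4. Timing: overnight RGS4 induction, 30 min dye load 37 °C, 20 min compound RT. Also added: carbachol, ECmax concentration. Measured by: Fluo4 fluorescence kinetic imaging of calcium. Evaluation: integrated calcium ratio converted to B score.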
MrgX1 PAM conf: reconfirmed allosteric activator of human MrgX1 receptor | activation (ratio percentage), % at 10 µM | MrgX1-HEK293, Fluo-4 calcium fluorescence, FDSS | actives 13% (n = 1,200) | shares compounds with MrgX1 allo act;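 active means ratio at least 3 SD above the weak peptide control, stable starting fluorescence, no direct agonism earlier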;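 further: compound followed by low BAM8-22 agonist challenge near EC20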
HEK293 Ca flux: activity in parental HEK293 cells lacking MrgX1 | shares compounds with MrgX1 antag | fluorescence ratio F(max-min)/F0 at 10 µM | Fluo-4 calcium fluorescence, FDSS | actives 2% (n = 4,000);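 active means duplicate-averaged calcium fluorescence ratio at least three times the standard deviation of buffer wells, a nonspecific response in parental cells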
HEK293 Ca counter: MrgX1 allosteric activator counter-screen hit in parental HEK293 cells; shares compounds with MrgX1 antag; parental HEK293 calcium flux, Fluo-4 fluorescence ratio; stronger effect = higher value; fluorescence ratio F(max-min)/F0 at 10 µM; actives 0.4% (n = 4,000); AID 624114;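 active means calcium fluorescence ratio, averaged over duplicates, at least 3 SD of the buffer-well ratio, meaning a nonspecific response in receptor-free cells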;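 further: untransfected parental HEK293 lacking MrgX1 used as counterscreen for MrgX1 allosteric activators; fluorescence change taken during the second addition on a kinetic imager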
HEK293 Ca cntr2: activity in parental HEK293 cells lacking MrgX1 receptor; AID 624115; shares compounds with MrgX1 antag; actives 8.7% (n = 4,000); Fluo-4 calcium fluorescence (FDSS); stronger effect = higher value; fluorescence ratio F(max-min)/F0 at 10 µM;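 active means calcium fluorescence ratio at least three times the spread of buffer wells, meaning a non-specific response in parental cells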
Starred values were filed as active, the others as inactive; i = inactive; . = no result shown.

SMILES	MrgX1 allo act	MrgX1 ag	RGS4 inh	MrgX1 antag	RGS4 act	MrgX1 PAM conf	HEK293 Ca flux	HEK293 Ca counter	HEK293 Ca cntr2
CCOC(=O)c1sc(NC(=O)c2ccccc2C(=O)O)c(C(=O)OCC)c1C	13*	i	i	i	i	i	i	i	i
COC(=O)c1ccc(OCCCCN2CC(C)OC(C)C2)cc1 (configuration not stated)	10*	i	i	i	i	i	i	i	i
CC1Cc2ccccc2N1C(=S)NC(=O)c1cccc(Br)c1 (configuration not stated)	10*	i	i	i	i	i	i	i	i
CN1CCN(c2ccc(C(F)(F)F)cc2NC(=O)Nc2ccccc2)CC1	i	i	i	i	i	.	.	.	.
CN(C(=O)Cc1c(C(=O)O)n(C)c2ccccc12)c1ccc(F)cc1	i	i	i	i	i	.	.	.	.
COC(=O)c1ccccc1NC(=S)NC(=O)C1CCCCC1	7.5*	i	i	i	i	i	i	i	i
O=C(N/C(=C\c1ccc(Br)cc1)C(=O)N1CCOCC1)c1ccc([N+](=O)[O-])cc1	i	i	i	i	i	.	.	.	.
COc1cccc(-n2c(C)cc(/C=C3/C(=N)N4C(=NC3=O)SN=C4S(C)(=O)=O)c2C)c1	32*	i	i	i	i	2.0%*	i	i	i
COCc1ccc(C(=O)N2CCCC(C(=O)c3cccc(C(F)(F)F)c3)C2)o1 (configuration not stated)	32*	i	i	i	i	i	i	i	i
Cc1nc(SCC(=O)Nc2cc(C(N)=O)cc(C(N)=O)c2)c2c(C)c(C)sc2n1	13*	i	i	i	i	i	i	i	i
CCCCN(CCCC)CCNC(=O)c1cn(CC)c2ccc(S(=O)(=O)N3CCCC3)cc2c1=O	i	i	i	i	i	.	.	.	.
Cc1ccc2c(c1)NC(=O)C(CC(=O)O)O2 (configuration not stated)	8.1*	i	i	i	i	i	i	i	i
O=C(COc1ccccc1Cl)NCCC1=CCCCC1	18*	i	i	i	i	i	i	i	i
CCCn1c(SCC(=O)Nc2cccc(C)n2)nnc1C(C)C	8.2*	i	i	i	i	i	i	i	i
COc1ccc(S(=O)(=O)N(CC(=O)NC2CC3CCC2C3)c2ccccc2OC)cc1 (configuration not stated)	8.3*	i	i	i	i	i	i	i	i
COc1ccc(CN(C)C(=O)c2oc3ccccc3c2CSC)cc1F	8*	i	i	i	i	i	i	i	i
CC/C(=C\C(=O)c1cccnc1)Nc1ccc(C)c(C)c1	8.7*	i	i	i	i	i	i	i	i
Cc1nc2nc(SCC(=O)NCCCN3CCCC(C)C3)nn2c(C)c1Cc1ccccc1Cl (configuration not stated)	i	i	i	i	i	.	.	.	.
O=C(CNC(=O)c1ccc(OC(F)F)cc1)Nc1cccc(S(=O)(=O)N2CCCC2)c1	i	i	i	i	i	.	.	.	.
O=C(c1ccncc1)c1ccc(N2CCN(C3CC(=O)N(Cc4cccs4)C3=O)CC2)cc1 (configuration not stated)	6.9*	i	i	i	i	i	i	i	i
COc1ccc(-c2cnc3c(c2)CCC3(C#N)C#N)cc1	i	i	i	i	i	.	.	.	.
NS(=O)(=O)c1cccc(NC(=O)Cn2nc(C(=O)O)c3ccccc3c2=O)c1	i	i	i	i	i	.	.	.	.
COCCC(=O)N1CCC(Oc2ccc(C(=O)N3CCCCC3COC)cc2)CC1 (configuration not stated)	i	i	i	i	i	.	.	.	.
COc1ccc2c(c1)OC13CCCCC1C2C(C(=O)c1ccccc1)C(=O)N3 (configuration not stated)	i	i	i	i	i	.	.	.	.
CN(Cc1ccccc1)S(=O)(=O)c1ccc(N2CCOCC2)nc1	i	i	i	i	i	.	.	.	.
SMILES	MrgX1 allo act	MrgX1 ag	RGS4 inh	MrgX1 antag	RGS4 act	MrgX1 PAM conf	HEK293 Ca flux	HEK293 Ca counter	HEK293 Ca cntr2
Cc1ccc(NC(=O)C2CCCN(S(=O)(=O)c3c(C)noc3C)C2)c(Br)c1 (configuration not stated)	i	i	i	i	i	.	.	.	.
O=C(NCc1nnc(SCC(=O)N2CCCc3ccccc32)n1-c1ccccc1)c1cccc2ccccc12	i	i	i	i	i	.	.	.	.
Cc1cccc(N=C2CSC(=O)N2)c1	7.4*	i	i	i	i	i	i	i	i
COc1ccccc1CNC(=O)CCS(=O)(=O)c1ccc2c(c1)CCN2C(C)=O	i	i	i	i	i	.	.	.	.
O=C(O)c1cccc(N2C(=O)c3ccc4c5c(ccc(c35)C2=O)C(=O)N(c2cccc(C(=O)O)c2)C4=O)c1	7*	i	i	i	i	i	i	i	i
O=C(NCCc1cccc(F)c1)/C(=C/c1cccnc1)NC(=O)c1ccccc1	i	i	i	i	i	.	.	.	.
C=CCn1c(SCC(=O)Nc2ccc(OC)cc2)nc2c([nH]c3ccccc32)c1=O	i	i	i	i	i	.	.	.	.
Cc1ccc(OCC(=O)Nc2ccccc2-c2ccccc2)cc1	6.6*	i	i	i	i	i	i	i	i
Cc1cc(Cl)ccc1OC(C)C(=O)Nc1ccccc1N1CCOCC1 (configuration not stated)	15*	i	i	i	i	i	i	i	i
Fc1ccc(Nc2ncnc3sc4c(c23)CCC4)cc1	6.9*	i	i	i	i	i	i	i	i
CCOC1Cc2ccccc2N(C(N)=O)c2ccccc21 (configuration not stated)	i	i	i	i	i	.	.	.	.
Cc1cccn2c(=O)c3cc(C(=O)NC4CCCC4)sc3nc12	i	i	i	i	i	.	.	.	.
Cc1ccc(NC(=O)N2CCCC2C(=O)NCC2CCCCC2)cc1 (configuration not stated)	10*	i	i	i	i	i	i	i	i

Assay outcomes deposited in PubChem by Johns Hopkins Ion Channel Center.
